# Source: PubChem BioAssay (Columbia University Molecular Screening Center)
# Shown is part of a subset that was picked to be rich in hits.
# Insulin prom act = activators of insulin promoter-driven GFP, primary screen, imaging, TRM-6 cells, eGFP reporter, cell count; activation, % at 2 µM; AID 1296, 2008; hit rate 0.81% among 130,000; plate-scaled: unstimulated 0, stimulated control 100;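 active = activation at 2 µM above a set limit, confirmed on inspection of the cell images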;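 note: share of cells whose green reporter signal exceeds an intensity cutoff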
#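 Test system: human fetal islet-derived TRM-6 cells with tamoxifen-inducible insulin promoter–eGFP reporter. Compound dosing: 2 µM final, single concentration. Incubation: tamoxifen pre-incubation 15 h overnight, then compound exposure 48 h at 37 °C. Signal: fixed-cell fluorescence microscopy, eGFP plus Hoechst.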
# * hit, by the source's call; [ ] = remark or other dose.
SMILES,Insulin prom act
CC(C)CNC(=O)c1ccc(NC(=O)c2cccs2)cc1,-5.4
COc1ccc(NS(=O)(=O)c2ccc(SC)cc2)c(OC)c1,3.6
O=C(CN1CCSC1=NCc1ccccc1)c1ccccc1,0.0
CN(CC(=O)N1CCCC1)S(=O)(=O)c1ccc(Cl)cc1,6.5
CC1CC(C)CN(CCOc2ccccc2-c2ccccc2)C1 (stereo unspecified),464.3*
N#C/C(=N\Nc1ccccc1[N+](=O)[O-])C(=N)N1CCCCC1,0.0
CCN(CC)c1ccc(C(=O)OCC(=O)Nc2cccc(S(=O)(=O)NC3=NCCCCC3)c2)cc1,0.0
Cc1cc(C)n2nc(CC(=O)NCc3ccc(F)cc3)nc2n1,-7.1
Cc1cc(C)c(NC(=O)Nc2ccccc2)c(Cl)c1,0.0
C[C@H](CO)NC(=O)[C@H](C)[C@H]1C[C@]1(C)[C@H](NC(=O)OCc1ccccc1)c1ccccc1,0.0
CCOC(=O)CSc1nc2sc3c(c2c(=O)n1C1CCCCC1)CCN(C)C3,242.9
COc1ccccc1NS(=O)(=O)c1cc(C)ccc1C,9.7
COc1ccc(C(=O)Nc2nc3nccc(-c4ccccc4)n3n2)cc1,-7.7
Cc1ccc(Cl)cc1NC(=O)CC(O)(C(F)(F)F)C(F)(F)F,281.0
NC(=O)C1CCN(C(=O)COc2ccc(S(=O)(=O)NCc3ccccc3)cc2Cl)CC1,-3.8
OC(CN1CCN(c2ccccc2)CC1)Cn1c2ccccc2c2ccccc21 (stereo unspecified),-8.3
Cc1c(N2C(=O)C(C)SC23C(=O)Nc2ccccc23)c(=O)n(-c2ccccc2)n1C (stereo unspecified),3.4
CC1(C)CC(=O)c2cc(C(=O)N3CCCCC3)c(=O)n(-c3ccc(Cl)cc3)c2C1,163.6*
CC(=O)Nc1nc(-c2ccccc2)nc(C)c1C(C)=O,-2.8
COc1ccc(-c2noc(CCN3C(=O)c4ccccc4C3=O)n2)cc1OC,-8.6
CSc1nsc(/C=C/Nc2ccc(C)c(C)c2)c1C#N,669.2*
C=CCOc1c(CNc2cccc(C(=O)O)c2)cccc1OCC,3.3
Cc1ccc(SC(C)C(=O)Nc2ncn[nH]2)cc1 (stereo unspecified),7.7
Cc1ccc(Nc2nnc(SCc3nc4ccccc4c(=O)[nH]3)s2)cc1,-5.6
CCN1/C(=C/c2ccc3cc(C)ccc3[n+]2CC)Sc2ccccc21,170.3
SMILES,Insulin prom act
O=[N+]([O-])c1cccc(/C=N/Nc2nc(N3CCCCC3)nc(N3CCCCC3)n2)c1,-71.4
O=C1C2C3C=CC(C4CC34)C2C(=O)N1/N=C/c1cccs1 (stereo unspecified),9.7
O=C(COC(=O)c1cccnc1Cl)NCc1ccco1,0.0
CC(C)CNS(=O)(=O)c1ccc(CCC(=O)N2CCN(Cc3ccc4c(c3)OCO4)CC2)cc1,468.8*
O=C(c1cc2sccc2n1Cc1ccccc1)N1CCN(c2nc3ccccc3s2)CC1,0.0
CCCCC(C(=O)O)C(C)CC(=O)NNC(=O)c1ccco1 (stereo unspecified),7.7
CCC(=O)N1CCc2cc(S(=O)(=O)NCCCOC)ccc21,0.0
Cc1cccc(Nc2nnc(-c3ccc(N4CCOCC4)c([N+](=O)[O-])c3)c3ccccc23)c1,-7.9
COc1ccc(-c2nc(C)sc2C)cc1,418.8*
C=C(C)C1CC=C(C)/C(=N/NC(=O)C2CC2c2ccccc2)C1 (stereo unspecified),-6.7
COCC(C)n1c(SCc2cc(=O)n3cc(C)ccc3n2)nc2ccccc2c1=O (stereo unspecified),8.3
CN(C(=O)CSc1nc(-c2ccccc2)cn1N)C(c1ccccc1)c1ccccc1,82.1*
CC(=O)c1cccc(NC(=O)/C=C/c2ccc([N+](=O)[O-])s2)c1,614.3*
Cc1ccccc1/C=N/Nc1ccnc2cc(Cl)ccc12,-80.0
N#C/C(=C\c1cc([N+](=O)[O-])c(N2CCOCC2)cc1N1CCOCC1)c1nc2ccccc2[nH]1,-9.1
Cc1ccc(Cn2nc(C)c(NC(=O)C3(C)CC3(Br)Br)c2C)cc1 (stereo unspecified),0.0
Cc1cc(C)n2nc(C(=O)Nc3ccc4c(c3)CCC4)nc2n1,-4.8
Fc1ccc(COc2ccc(Cl)cc2/C=N/Nc2nc(N3CCCC3)nc(N3CCCC3)n2)cc1,658.3*
C=CCNC(=O)CN(c1cccc(Br)c1)S(C)(=O)=O,2.7
OC(CSc1ccc(F)cc1)CN1CCN(c2ccccc2)CC1 (stereo unspecified),117.6*
OCCN1CCN(c2ncnc3sc(-c4ccccc4)cc23)CC1,0.0
c1ccc(Oc2ccc(-c3ccnc4nc(N5CCOCC5)nn34)cc2)cc1,-2.9
CCc1ccc(NC(=O)CCn2ccnc2C)cc1,6.5
CCn1c(SCC(=O)NCc2ccccc2)nnc1-c1cccnc1,0.0
Cn1cnnc1SCC(=O)NC1CCCCC1,0.0
SMILES,Insulin prom act
O=[N+]([O-])c1ccc(N/N=C/c2c[nH]c3ccccc23)cc1,222.6*
CCc1ccc(N(C(=O)c2snc(C(N)=O)c2N)C(C(=O)NCCC(C)C)c2c[nH]c3ccccc23)cc1 (stereo unspecified),0.0
c1cncc(CNc2nc(N3CCOCC3)nc(N3CCOCC3)n2)c1,2.9
OCCN(Cc1ccccc1)Cc1cccc(F)c1,81.3*
COC(=O)c1cccc(NC(=O)/C=C/c2ccc([N+](=O)[O-])cc2)c1,0.0
COc1ccc(-c2nc3c(c(=O)n(C)c(=O)n3C)n2CC2CC(c3ccccc3)=NO2)cc1OC (stereo unspecified),-40.9
Cc1ccc(C2CC(C(F)(F)F)n3ncc(C(=O)NCc4ccco4)c3N2)cc1 (stereo unspecified),9.1
COc1cc(/C=N/NC(=O)c2ccncc2)ccc1OC(=O)c1ccc([N+](=O)[O-])cc1,-100.0
CCCCCNC(=O)C(C)Sc1ccc(Cl)cc1 (stereo unspecified),164.3
N#C/C(=C/c1cccs1)c1nc2ccccc2[nH]1,-75.0
COc1ccc(CCNC(=O)Cn2c(=O)n(-c3ccc(F)cc3)c(=O)c3sccc32)cc1OC,6.7
CCC(C)(C)NC(=O)C(c1ccc(OC)cc1)N(Cc1cccs1)C(=O)CCC(=O)Nc1cc(C)on1 (stereo unspecified),600.0*
CCC1=NN(C(=O)c2cccnc2)C(O)(C(F)(F)F)C1 (stereo unspecified),-7.4
O=C(Nc1ccccc1N1CCOCC1)c1ccccc1NS(=O)(=O)c1ccc(F)cc1,8.1
COc1cccc(NC(=O)CSc2nc3c(c(=O)n2C)SC(C)C3)c1 (stereo unspecified),0.0
COC(=O)c1cn(-c2ccccc2)c(C)c1C(=O)OC,591.7*
Cc1ccc(CC(=O)N2CCN(c3ccccn3)CC2)cc1,-7.0
CC(=O)Nc1ccc(S(=O)(=O)Nc2ccc3c(c2)C(=O)OC3)cc1,5.6
O=C1C(Cl)=C(NCCc2ccccc2)C(=O)N1CCc1ccccc1,-8.7
CC1(C)Cc2ccccc2/C(=C/C(=O)N2CCCCCC2)N1,557.1*
O=C(CCCN1C(=O)c2ccccc2C1=O)Nc1nnc(C2CC2)s1,-8.3
O=C(C1CCCO1)N1CCN(C(=S)Nc2ccccc2Cl)CC1 (stereo unspecified),-9.7
Cc1cc(O)ccc1N=Cc1c(C(F)(F)F)[nH][nH]c1=O,-5.9
CC(C)c1ccc(NC2(C#N)C(=O)Nc3ccccc32)cc1 (stereo unspecified),80.6*
Cn1nc(C(=O)Nc2ccc(S(=O)(=O)N3CCCCC3)cc2)ccc1=O,-7.1
COc1ccc(/C=N\NC(=O)COc2ccccc2)c(C(=O)O)c1OC,-3.7
O=C(COc1ccccc1)N1CCc2ccccc21,-2.0
O=C1NN(c2ccccc2)C(=O)/C1=C/c1ccc(Sc2cccc3ccccc23)o1,-6.7
O=C(Nc1ccc(S(=O)(=O)N2CCCCC2)cc1)c1ccncc1,8.3
CCOc1ccc(CCNC(=O)C(CCC(N)=O)NC(=O)OCc2ccccc2)cc1OCC (stereo unspecified),228.6*
